IDH1 mut inh: inhibitors of IDH1 R132H reductase, primary screen, biochemical, plate reader, single point; diaphorase/resazurin fluorescence, 60 min; Isocitrate dehydrogenase [NADP] cytoplasmic (Homo sapiens), O75874; actives 0.18% (n = 70,000); inhibition, % at 10 µM; in the data active = inhibition above about 34%; inconclusive = no clear call, values can overlap the other calls; inactive = below about 11%
Target sequence (O75874 whole entry R132H): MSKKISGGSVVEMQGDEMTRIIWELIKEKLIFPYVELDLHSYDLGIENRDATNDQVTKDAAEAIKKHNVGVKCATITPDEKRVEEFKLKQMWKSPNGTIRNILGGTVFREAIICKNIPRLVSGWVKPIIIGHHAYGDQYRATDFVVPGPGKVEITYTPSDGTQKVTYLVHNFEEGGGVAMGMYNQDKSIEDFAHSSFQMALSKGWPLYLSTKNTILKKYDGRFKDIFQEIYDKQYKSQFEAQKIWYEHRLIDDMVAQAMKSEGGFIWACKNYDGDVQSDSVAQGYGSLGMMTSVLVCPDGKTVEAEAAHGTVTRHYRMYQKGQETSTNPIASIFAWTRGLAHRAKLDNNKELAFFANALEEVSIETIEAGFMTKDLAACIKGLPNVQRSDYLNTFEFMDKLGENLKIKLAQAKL
GASC1 inh: inhibitors of GASC-1 (KDM4C) histone demethylase, primary screen, biochemical, single concentration HTS. Lysine-specific demethylase 4C (Homo sapiens), Q9H3R0. inhibition, % at 12.5 µM. AID 720574, 2013. actives 0.15% (n = 96,000). GST-KDM4C 2-372, H3K9me3 peptide, LANCE TR-FRET;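 active = mean replicate inhibition above about 25%, with at least 55% of replicates also reaching it, limit read from the data, passing the limit was not always enough; inconclusive = only one of those two conditions met; inactive = neither condition met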
Target sequence (Q9H3R0 2-372 limits assumed): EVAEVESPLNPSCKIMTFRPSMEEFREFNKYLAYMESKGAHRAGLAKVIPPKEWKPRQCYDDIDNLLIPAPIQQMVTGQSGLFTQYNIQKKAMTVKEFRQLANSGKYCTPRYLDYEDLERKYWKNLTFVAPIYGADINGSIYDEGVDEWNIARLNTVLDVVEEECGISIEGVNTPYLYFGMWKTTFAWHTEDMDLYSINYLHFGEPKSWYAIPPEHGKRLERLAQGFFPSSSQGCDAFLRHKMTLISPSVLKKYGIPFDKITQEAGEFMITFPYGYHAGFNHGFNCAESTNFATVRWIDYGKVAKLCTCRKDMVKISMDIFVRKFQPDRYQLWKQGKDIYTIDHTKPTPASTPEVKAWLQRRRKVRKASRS
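System: N-terminal GST-fused human GASC-1 (KDM4C) fragment, residues 2-372; amount: enzyme final amount 10 nM; incubation: reaction 30 min RT, detection step 1 h RT; medium: HEPES buffer, pH 7.5, plus ascorbate; technique: LANCE TR-FRET, Eu antibody, ULight-streptavidin, EDTA, ex 340 nm, em 618/671 nm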
T cruzi growth-1: T. cruzi intracellular proliferation inhibitors, primary screen, cell-based, beta-gal Tulahuen parasites, NIH3T3 host, luminescence. T. cruzi beta-gal in NIH3T3, GalScreen luminescence, 90 h. inhibition, % at 8.34 µM. actives 5.9% (n = 77,000). AID 624255, 2012;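 active = mean inhibition above about 93%, with at least 55% of replicates each passing it, limit read from the data, passing the limit was not always enough; inconclusive = only one of those two conditions holds; inactive = neither condition holds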
Pf Dd2 inh: P. falciparum Dd2 growth inhibitors, primary screen, SYBR Green fluorescence, single dose replicates | activity change, % at 10 µM | 72 h; hits give low values | actives 2.3% (n = 94,000); in the data active = activity change below about -80%; inconclusive = no clear call, values can overlap the other calls
T cruzi growth-2: T. cruzi intracellular proliferation inhibitors, confirmation, cell-based, NIH3T3 host, beta-gal parasite, luminescence, cherry-pick | shares compounds with T cruzi growth-1 | T. cruzi beta-gal in NIH3T3, GalScreen luminescence, 90 h | inhibition, % at 8.35 µM | actives 72% (n = 5,600) | AID 651739, 2012;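 active = mean replicate inhibition above about 95% and at least 55% of replicates individually reaching it, limit read from the data; inconclusive = only one of the two criteria is met; inactive = neither criterion is met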
T cruzi growth-3: inhibitors of intracellular T. cruzi replication, confirmation, NIH3T3 host cells, beta-gal parasites, cherry-pick, set 2; shares compounds with T cruzi growth-1; T. cruzi beta-gal in NIH3T3, GalScreen luminescence, 90 h; AID 651740, 2012; inhibition, % at 2.09 µM; actives 21% (n = 5,600);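 active = mean inhibition above about 95%, with at least 55% of replicates also reaching it, limit read from the data; inconclusive = meets just one of the two conditions; inactive = meets neither condition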
NIH3T3 tox: cytotoxicity in mouse NIH/3T3 fibroblasts, confirmation, cytotoxicity control for T. cruzi proliferation inhibitor project, cell-based, cherry-pick, single point. cytotoxicity (signal decrease), % at 8.35 µM. NIH/3T3 viability, CellTiter-Glo ATP luminescence, 90 h. AID 651742, 2012. actives 14% (n = 5,600). shares compounds with T cruzi growth-1;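 active = mean signal decrease across replicates above about 35% based on untreated-well scatter, with enough replicates individually passing, limit read from the data; inconclusive = no rule stated though some were filed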
3T3 cytotox 2: NIH/3T3 fibroblast cytotoxicity, confirmation, cytotoxicity control, cell-based, cherry-pick, single point, set 2; shares compounds with T cruzi growth-1; NIH/3T3 viability, CellTiter-Glo ATP luminescence, 90 h; inhibition, % at 24.9 µM; actives 56% (n = 5,600);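 active = mean loss of cell viability signal at or above a set limit, and enough replicates individually reaching it; inconclusive = meets only the mean limit or only the replicate share; inactive = meets neither condition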
Each line names hits and unclear results; the compound was inactive in the other large screens (follow-up assays come after a bar, where shown); ! = not confirmed by another sample. This is a sample that favours compounds with a hit; in the whole collection about 5.9% have one here.

CCOC(=O)c1c(NC(=O)c2ccc(-c3ccccc3[N+](=O)[O-])o2)sc2c1CCCC2	none (no result: GASC1 inh, T cruzi growth-1, Pf Dd2 inh)
CC(=O)N1CCCCN2[C@H](CO)[C@@H](c3ccc(-c4cccc(C)c4)cc3)[C@H]2C1	none (no result: IDH1 mut inh)
COc1ccc(CN(C)C[C@H]2Oc3ccc(NS(=O)(=O)c4ccc(OC)cc4)cc3CC(=O)N([C@H](C)CO)C[C@H]2C)cc1	none (no result: IDH1 mut inh)
C[C@H]1CN([C@@H](C)CO)C(=O)c2cccc(NC(=O)c3ccncc3)c2O[C@H]1CN(C)C(=O)Nc1cccc2ccccc12	T cruzi growth-1 96 | T cruzi growth-2 inconclusive | T cruzi growth-3 inactive | NIH3T3 tox inactive | 3T3 cytotox 2 inactive
C[C@@H]1CCCCO[C@H](CN(C)Cc2ccccc2)[C@@H](C)CN([C@@H](C)CO)C(=O)c2cc(NS(=O)(=O)c3ccc(Cl)cc3)ccc2O1	T cruzi growth-1 105.9 (no result: IDH1 mut inh) | T cruzi growth-2 95.2 | T cruzi growth-3 inactive | NIH3T3 tox inactive | 3T3 cytotox 2 103.7
COCC(=O)N1CCCCN2[C@H](C1)[C@H](c1ccc(C#Cc3ccc(OC)cc3)cc1)[C@@H]2CO	T cruzi growth-1 105 (no result: IDH1 mut inh) | T cruzi growth-2 95 | T cruzi growth-3 inactive | NIH3T3 tox inactive | 3T3 cytotox 2 89
CCCC#Cc1ccc2c(c1)O[C@H](CN(C)C(=O)Nc1ccc(OC)cc1)[C@@H](C)CN([C@H](C)CO)S2(=O)=O	none (no result: IDH1 mut inh)
C[C@@H]1CN([C@@H](C)CO)S(=O)(=O)c2ccc(-c3ccc(F)cc3)cc2O[C@H]1CN(C)CC1CC1	none (no result: GASC1 inh, T cruzi growth-1)
O=C(C[C@@H]1C[C@H]2c3cc(NC(=O)CC4CC4)ccc3O[C@H]2[C@H](CO)O1)NCc1cccnc1	T cruzi growth-1 109 | T cruzi growth-2 inactive | T cruzi growth-3 inactive | NIH3T3 tox inactive | 3T3 cytotox 2 inactive
CC(CC(=O)O)CC(=O)Nc1ccc(C(=O)O)cc1 (stereo not drawn)	none (no result: GASC1 inh, T cruzi growth-1, Pf Dd2 inh)
COc1ccc(Cl)cc1NC(=O)CSc1nnc(-c2cc3cc(Br)ccc3o2)n1C	none (no result: GASC1 inh, T cruzi growth-1, Pf Dd2 inh)
C/C=C/c1ccc([C@@H]2[C@@H](CO)N(c3nc(-c4ccccc4)cs3)[C@H]2C#N)cc1	none (no result: IDH1 mut inh, T cruzi growth-1)
COc1ccc2[nH]c(=O)c(CN(C)C(=O)c3cccc(Cl)c3)cc2c1	none (no result: GASC1 inh, T cruzi growth-1, Pf Dd2 inh)
C/C=C/c1ccc([C@@H]2[C@H](CO)N[C@H]2CN(CC)C(=O)c2ccccn2)cc1	none (no result: IDH1 mut inh)
C[C@@H]1CCCCO[C@@H](CN(C)Cc2ccncc2)[C@H](C)CN([C@H](C)CO)C(=O)c2cc(NC(=O)Nc3cccc4ccccc34)ccc2O1	T cruzi growth-1 98.0 | T cruzi growth-2 107.7 | T cruzi growth-3 inactive | NIH3T3 tox inactive | 3T3 cytotox 2 inactive
O=C(C1CCCC1)N1CCCCN2[C@H](C1)[C@H](c1ccc(C#CC3CC3)cc1)[C@@H]2CO	T cruzi growth-1 114 (no result: IDH1 mut inh, GASC1 inh) | T cruzi growth-2 99 | T cruzi growth-3 inactive | NIH3T3 tox inactive | 3T3 cytotox 2 inactive
C[C@H](CO)N1C[C@H](C)[C@H](CN(C)Cc2ccc(C(F)(F)F)cc2)OCCCC[C@H](C)Oc2ccc(NC(=O)C3CCCCC3)cc2C1=O	T cruzi growth-1 98.9 | T cruzi growth-2 inconclusive | T cruzi growth-3 111.5 | NIH3T3 tox inactive | 3T3 cytotox 2 54.9
CCN(C[C@H]1N[C@H](CO)[C@H]1c1ccc(C2=CCCC2)cc1)C(=O)c1ccncc1	T cruzi growth-1 104 (no result: IDH1 mut inh) | T cruzi growth-2 inactive | T cruzi growth-3 inactive | NIH3T3 tox inactive | 3T3 cytotox 2 inactive
C[C@@H]1CN([C@H](C)CO)C(=O)c2cc(C#CCN(C)C)cnc2O[C@H]1CN(C)Cc1ccc(-c2ccccc2)cc1	T cruzi growth-1 109 (no result: IDH1 mut inh, Pf Dd2 inh) | T cruzi growth-2 111 | T cruzi growth-3 116 | NIH3T3 tox inconclusive | 3T3 cytotox 2 104
Cc1cc(C(=O)CSc2ncn[nH]2)c(C)n1-c1cc(Cl)ccc1Cl	none (no result: GASC1 inh, T cruzi growth-1, Pf Dd2 inh)
COc1ccc(C#Cc2ccc3c(c2)O[C@@H](CN(C)C(=O)NC2CCCCC2)[C@@H](C)CN([C@@H](C)CO)S3(=O)=O)cc1	T cruzi growth-1 inconclusive | T cruzi growth-2 inconclusive | T cruzi growth-3 114 | NIH3T3 tox inactive | 3T3 cytotox 2 inactive
CN(CCO)c1ccc(/C=N/NC(=O)c2ccccn2)cc1	none (no result: GASC1 inh, T cruzi growth-1, Pf Dd2 inh)
Cc1ccc(S(=O)(=O)N(C)C[C@@H]2OCCCC[C@@H](C)Oc3ccc(NS(=O)(=O)c4cccs4)cc3C(=O)N([C@H](C)CO)C[C@H]2C)cc1	none
COc1ccc(CN(C)C[C@@H]2OCCCC[C@H](C)Oc3ccc(NC(=O)Nc4ccc(OC)cc4)cc3C(=O)N([C@H](C)CO)C[C@H]2C)cc1	none (no result: IDH1 mut inh, GASC1 inh)
C[C@@H]1CCCCO[C@@H](CN(C)Cc2ccccc2)[C@@H](C)CN([C@@H](C)CO)C(=O)c2cc(NC(=O)Nc3cccc4ccccc34)ccc2O1	T cruzi growth-1 114.6 | T cruzi growth-2 107.2 | T cruzi growth-3 109.2 | NIH3T3 tox inactive | 3T3 cytotox 2 inactive
O=C(CCCOc1ccc(Cl)cc1Cl)Nc1ccc2c(c1)C(=O)NC2=O	none (no result: GASC1 inh, T cruzi growth-1, Pf Dd2 inh)
C[C@@H]1CN([C@@H](C)CO)S(=O)(=O)c2ccc(-c3ccncc3)cc2O[C@@H]1CN(C)C(=O)c1cccc(F)c1	none
COc1ccccc1C#Cc1ccc2c(c1)O[C@@H](CN(C)Cc1ccccc1)[C@H](C)CN([C@H](C)CO)S2(=O)=O	T cruzi growth-1 118 | T cruzi growth-2 inconclusive | T cruzi growth-3 112 | NIH3T3 tox 45 | 3T3 cytotox 2 106
Cc1noc(C)c1S(=O)(=O)N(C)C[C@@H]1OCCCC[C@H](C)Oc2ccc(NS(=O)(=O)c3ccc(Cl)cc3)cc2C(=O)N([C@H](C)CO)C[C@@H]1C	T cruzi growth-1 98 | T cruzi growth-2 106 | T cruzi growth-3 inactive | NIH3T3 tox inactive | 3T3 cytotox 2 inactive
COc1ccccc1NC(=O)N1CCCCN2[C@H](CO)[C@H](c3ccc(-c4ccccc4)cc3)[C@H]2C1	T cruzi growth-1 108.1 (no result: IDH1 mut inh, GASC1 inh) | T cruzi growth-2 108.5 | T cruzi growth-3 inactive | NIH3T3 tox inactive | 3T3 cytotox 2 105.4
CCOc1c(OC)cccc1C1C(C(=O)Nc2ccccc2OC)=C(C)Nc2ncnn21 (stereo not drawn)	none (no result: GASC1 inh, T cruzi growth-1, Pf Dd2 inh)
